Source: PMC2151581 (The Journal of General Physiology, 2006)
Ends that are not written are not given here.

Legend:
BK channels = conditions: wild type and calcium bowl mutant channels; ref Zakharov et al., 2005; cited from earlier work
[1] = biological target: Drosophila Slowpoke calcium-dependent potassium channel (dSlo) (Drosophila melanogaster, UniProt Q03720); test: Inside-out patch recording of dSlo current with peptide on the cytoplasmic side; type: cell-based
In short: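 Inside-out patches came from CHO cells transfected with dSlo, in symmetrical 150 mM KCl, 0.5 mM HEDTA, 1 mM Mg²⁺, 10 mM HEPES pH 7.2, with 7 μM free Ca²⁺, at room temperature. Peptide was dissolved in the bath (cytoplasmic side). Patches were stepped from −80 to +140 mV; the mean current over the last 10 ms was normalized to the same patch before peptide. A Hill equation fit across concentrations gave IC50.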

[2] = system: dSloD5N5 (calcium bowl mutant of dSlo); type: cell-based, Drosophila
In short: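 CHO cells were cotransfected 1:1 (molar) with dSloD5N5 and Slob57 or truncation mutants using Lipofectamine 2000. Whole-cell recording was done 1 d later at room temperature with 2–4 MΩ pipettes, in symmetrical 150 mM KCl, 0.5 mM HEDTA, 2 mM MgCl₂, 10 mM HEPES pH 7.2, with 110 or 300 μM free Ca²⁺ in the pipette. Holding was −80 mV, then −120 mV afterward. 350-ms pulses were used for inactivation; 100-ms pulses gave G–V from peak tail currents and V1/2. Mean ± SEM, ANOVA/Bonferroni.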

dSlo = test: Coimmunoprecipitation of Slobs with dSlo from CHO cell lysates, Western blot; type: binding, Drosophila; conditions: cotransfected CHO cells, anti-Slob immunoprecipitation
In short: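 Slobs were cotransfected with the channel into CHO cells (Ham's F-12, 10% FBS, penicillin/streptomycin) using Lipofectamine 2000. Lysis was 1 d later in Tris-HCl pH 7.5/NaCl/KCl/NaF/1% CHAPS buffer with DTT and protease inhibitors. The 16,000 g supernatant was incubated with anti-Slob for 2 h at 4°C, then protein A/G agarose overnight at 4°C, with four PBS washes. SDS-PAGE, nitrocellulose, anti-dSlo 1 h at RT, HRP anti-rabbit, ECL. Controls were blank vector and nontransfected cells.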

Sequence of Drosophila Slowpoke calcium-dependent potassium channel (dSlo) (Q03720 whole entry): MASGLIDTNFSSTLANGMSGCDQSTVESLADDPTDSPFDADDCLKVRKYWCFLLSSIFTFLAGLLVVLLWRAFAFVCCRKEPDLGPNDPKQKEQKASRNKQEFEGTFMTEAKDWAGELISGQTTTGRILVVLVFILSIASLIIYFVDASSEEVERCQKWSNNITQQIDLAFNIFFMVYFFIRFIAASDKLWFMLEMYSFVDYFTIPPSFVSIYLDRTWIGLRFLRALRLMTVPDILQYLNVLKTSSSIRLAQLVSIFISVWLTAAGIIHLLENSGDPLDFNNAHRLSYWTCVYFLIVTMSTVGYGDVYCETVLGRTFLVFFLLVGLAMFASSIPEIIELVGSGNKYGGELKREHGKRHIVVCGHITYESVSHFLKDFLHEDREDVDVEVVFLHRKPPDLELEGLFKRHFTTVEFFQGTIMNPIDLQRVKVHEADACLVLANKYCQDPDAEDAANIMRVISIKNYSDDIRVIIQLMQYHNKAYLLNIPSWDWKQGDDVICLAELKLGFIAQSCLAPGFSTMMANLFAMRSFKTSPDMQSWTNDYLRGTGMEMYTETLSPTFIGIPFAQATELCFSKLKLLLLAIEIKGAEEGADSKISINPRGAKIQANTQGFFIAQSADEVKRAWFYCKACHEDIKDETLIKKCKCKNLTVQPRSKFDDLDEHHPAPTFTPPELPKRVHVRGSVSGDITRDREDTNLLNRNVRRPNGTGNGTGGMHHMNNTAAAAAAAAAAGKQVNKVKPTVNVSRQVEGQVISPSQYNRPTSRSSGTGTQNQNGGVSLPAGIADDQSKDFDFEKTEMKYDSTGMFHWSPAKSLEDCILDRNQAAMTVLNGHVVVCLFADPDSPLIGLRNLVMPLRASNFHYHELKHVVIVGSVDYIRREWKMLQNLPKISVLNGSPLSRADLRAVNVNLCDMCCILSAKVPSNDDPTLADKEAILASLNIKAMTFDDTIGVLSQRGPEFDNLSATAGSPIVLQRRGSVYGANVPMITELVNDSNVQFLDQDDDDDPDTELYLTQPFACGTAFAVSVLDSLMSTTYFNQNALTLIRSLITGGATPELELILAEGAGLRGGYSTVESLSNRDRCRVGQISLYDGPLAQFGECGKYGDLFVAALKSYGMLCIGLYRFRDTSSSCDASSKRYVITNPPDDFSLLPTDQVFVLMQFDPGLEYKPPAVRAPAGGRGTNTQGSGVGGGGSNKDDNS

**Q.** For `CC(=O)c1c(O)c(C)c(O)c(Cc2c(O)c3c(c(C(=O)/C=C/c4ccccc4)c2O)OC(C)(C)C=C3)c1O` [mallotoxin], which “Ca2+ dependence of the modulation of BK channels” value (BK channels) is on record?
**A.** independent of Ca^2+ binding

**Q.** What does the source list for MFKFNK [MFKFNK]?
**A.** IC50 [1]: 31 µM; Kd [1]: 162 µM

B1: Slob57: ion channel auxiliary protein that binds to and modulates the Drosophila Slowpoke channel (dSlo) (protein)
chain: MFKFNKAAQQQRIDNRNSAVTGHDPFVRPPVPEKKVRNIMKKLHKANGLKRSNSAIEFDVSALTAANRRQIYSSNRSASSEQDNSDLSEHSEKSPLVSARLDNLARLFFSKSMPAETGSRDTIDSVLTTRPNIKYQYSALDSGNGIVERSPRERAQREKALNATQEWIQGANGRYEVIAHLDEIGSRHGKNWFLVTDASVRTDRLQTLLPLPPDCVAFEDLPPNECAREILMELLGSLHHPYIYPVLDLGFLRNSSYNYACLVTPFNSRGSLKDLIYKAQWNEPWARKYTRKPNGLPVSQVQRLGRQILEALLFLKERGFPLHGHLHSGNVILQNGAARLSGLENGLLGLSSRINAVMWSRSVTEIENVDIVCFGHLLYEMCTGQELTTPKPSMRVLEMELQHYPQIGQTRKQILEILGLIFEPPSGVCPSVEDLVLCDLFRSIDLRELRGPCFSTIKPSLSRSTLNLLQAVKKRQCASLGHSLSEANSPCTPPSTPHDRRTGVLPAPYEVFRMY
**Q.** Which results are given for B1?
**A.** shift of the conductance–voltage relationship of dSloD5N5 ([2]; 100-ms test pulse, 110 μM free Ca2+): does not rightward shift; modulation of V1/2 of dSloD5N5 ([2]; 100-ms test pulse, 300 μM free Ca2+): not modulated; inactivation of dSloD5N5 ([2]; coexpression in CHO cells, whole cell, 110 μM free Ca2+, 350-ms test pulse): causes dSloD5N5 inactivation

B2: Slob57ΔN15: amino-terminal 15 residue–truncated Slob57 (deletion of residues 2–16) (protein)
chain: MNSAVTGHDPFVRPPVPEKKVRNIMKKLHKANGLKRSNSAIEFDVSALTAANRRQIYSSNRSASSEQDNSDLSEHSEKSPLVSARLDNLARLFFSKSMPAETGSRDTIDSVLTTRPNIKYQYSALDSGNGIVERSPRERAQREKALNATQEWIQGANGRYEVIAHLDEIGSRHGKNWFLVTDASVRTDRLQTLLPLPPDCVAFEDLPPNECAREILMELLGSLHHPYIYPVLDLGFLRNSSYNYACLVTPFNSRGSLKDLIYKAQWNEPWARKYTRKPNGLPVSQVQRLGRQILEALLFLKERGFPLHGHLHSGNVILQNGAARLSGLENGLLGLSSRINAVMWSRSVTEIENVDIVCFGHLLYEMCTGQELTTPKPSMRVLEMELQHYPQIGQTRKQILEILGLIFEPPSGVCPSVEDLVLCDLFRSIDLRELRGPCFSTIKPSLSRSTLNLLQAVKKRQCASLGHSLSEANSPCTPPSTPHDRRTGVLPAPYEVFRMY
**Q.** For B2, which “binding to dSlo (coimmunoprecipitation)” value (dSlo) is on record?
**A.** still bind to dSlo

B3: Slob57ΔN5: amino-terminal five residue–truncated Slob57 (deletion of residues 2–6) (protein)
chain: MAAQQQRIDNRNSAVTGHDPFVRPPVPEKKVRNIMKKLHKANGLKRSNSAIEFDVSALTAANRRQIYSSNRSASSEQDNSDLSEHSEKSPLVSARLDNLARLFFSKSMPAETGSRDTIDSVLTTRPNIKYQYSALDSGNGIVERSPRERAQREKALNATQEWIQGANGRYEVIAHLDEIGSRHGKNWFLVTDASVRTDRLQTLLPLPPDCVAFEDLPPNECAREILMELLGSLHHPYIYPVLDLGFLRNSSYNYACLVTPFNSRGSLKDLIYKAQWNEPWARKYTRKPNGLPVSQVQRLGRQILEALLFLKERGFPLHGHLHSGNVILQNGAARLSGLENGLLGLSSRINAVMWSRSVTEIENVDIVCFGHLLYEMCTGQELTTPKPSMRVLEMELQHYPQIGQTRKQILEILGLIFEPPSGVCPSVEDLVLCDLFRSIDLRELRGPCFSTIKPSLSRSTLNLLQAVKKRQCASLGHSLSEANSPCTPPSTPHDRRTGVLPAPYEVFRMY
**Q.** For B3, which “binding to dSlo (coimmunoprecipitation)” value (dSlo) is on record?
**A.** still bind to dSlo
